MsrA inhibitor = bovine MsrA inhibition; inhibition, % at 15.5 µM; AID 651718; purified bovine MsrA, absorbance read-out; 360,000 tested, 0.75% active; in the data active = inhibition above about 4.5%;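 note: 0% = vehicle wells with enzyme and 100% = reference inhibitor wells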
ASAP1 inh = inhibitors of human ASAP1 ArfGAP activity; inhibition, % at 16.5 µM; 360,000 tested, 0.19% active; Q9ULH1; ASAP1-stimulated ARF1 GTP hydrolysis, GDP FP detection; in the data active = inhibition above about 25%;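 note: 0% = vehicle with enzyme and substrate and 100% = no enzyme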
sPLA2-III inh = Blocks human group III sPLA2 activity. inhibition, % at 12.2 µM. 370,000 tested, 0.56% active. Q9NZ20. QFRET BODIPY PC-A2 liposome hydrolysis, fluorescence;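 active = inhibition above mean plus 3 SD of compounds lying within the high and low control bounds, cut at about 19% in these data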;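 note: 0% = median of test compound wells and 100% = no enzyme DMSO wells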
Target sequence (Q9NZ20 whole entry, looked up): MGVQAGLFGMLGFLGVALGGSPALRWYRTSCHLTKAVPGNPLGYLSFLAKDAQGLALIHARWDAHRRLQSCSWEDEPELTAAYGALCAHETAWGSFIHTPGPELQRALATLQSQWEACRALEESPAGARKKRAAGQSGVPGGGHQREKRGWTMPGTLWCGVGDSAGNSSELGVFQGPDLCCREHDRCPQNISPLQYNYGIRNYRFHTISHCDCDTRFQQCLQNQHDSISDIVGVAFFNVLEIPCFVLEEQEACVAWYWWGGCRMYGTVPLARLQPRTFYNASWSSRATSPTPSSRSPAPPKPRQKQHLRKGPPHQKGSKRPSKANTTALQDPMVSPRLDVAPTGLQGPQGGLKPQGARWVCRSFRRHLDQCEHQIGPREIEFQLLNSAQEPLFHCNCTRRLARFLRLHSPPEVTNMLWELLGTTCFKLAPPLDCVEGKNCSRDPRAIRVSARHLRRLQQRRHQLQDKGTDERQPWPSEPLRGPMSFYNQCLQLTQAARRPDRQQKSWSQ
ARFGAP1 inh = inhibitors of rat ARFGAP1; 360,000 tested, 0.26% active; Arfgap1-stimulated ARF1 GTP hydrolysis, GDP FP detection; inhibition, % at 16.5 µM; AID 651572;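 active = inhibition above a per-plate limit, mean inhibition of low control wells plus 3 SD, cut at about 25% in these data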;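 note: 0% = DMSO wells with enzyme and 100% = wells lacking Arfgap1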
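system = rat Arfgap1 catalytic domain, aa 1-136 | technique = FP, GDP Alexa 633 tracer displaced from anti-GDP antibody, 620/688 nm | compound = one concentration, 16.5 µM, DMSO 1.26% | medium = HEPES-based buffer, pH 7.5 | timing = compound-enzyme preincubation 20 min, reaction 120 min, detection 60 min, 25 °C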
MsrA act = bovine methionine sulfoxide reductase A activation. purified bovine MsrA, absorbance read-out. activation, % at 10.6 µM. 360,000 tested, 0.3% active; in the data active = activation above about 7.5%;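 note: 0% = vehicle and 100% = reference activator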
NR1D1 modulator = Rev-erb alpha (human) modulation; AID 1259318; 370,000 tested, 0.79% active; P20393; Rev-erbα–FITC-DNA binding, fluorescence polarization, 90 min; activity, % at 10 µM;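 active = activity above about 14%, limit read from the data; passing the limit was not always enough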;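 note: 0% = DMSO wells with 35 nM protein and 100% = DMSO wells with 750 nM protein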
Numbers without * were called inactive; / = not tested or not shown. Sampled rows, rich in hits. Any-hit rate of the full collection: about 2.7%.

SMILES	MsrA inhibitor	ASAP1 inh	sPLA2-III inh	ARFGAP1 inh	MsrA act	NR1D1 modulator
O=C(C[n+]1cccc(C(=O)Nc2ccccc2)c1)c1ccc([N+](=O)[O-])cc1	0	5	0	-3	0	-2
CC(=O)C1C(=O)c2c(cccc2[N+](=O)[O-])C1=Nc1ccccc1C (centres undefined)	1	-4	4	12	/	4
CN(C)c1ccc(N=Nc2ccccc2C(=O)OCC(=O)N(C)C2CCCCC2)cc1	-1	11	3	4	-1	7
CCO/C=C1/C(=O)N(Cc2ccccc2)C(=O)c2ccccc21	1	31*	7	18	-5	-5
CN(C)c1ccc(/C=C(/NC(=O)c2ccccc2)C(=O)NCCN2CCOCC2)cc1	4.6*	2	-13	-5	-4	0
O=C(OC12CCCN(C1)/C(=C/c1ccc(Cl)cc1)C2)c1ccno1 (centres undefined)	/	/	-6	/	/	-2
N#CC1=C(N)Oc2cc(N)ccc2C1c1cccnc1 (centres undefined)	-2	8	-1	-1	-2	0
COc1ccc2nc(NC(=O)CN(c3ccc(C)cc3)S(=O)(=O)c3c(C)nn(C)c3C)sc2c1	0	7	-33	28*	-3	-6
CC[C@H](C(=O)Nc1ccccc1N1CCCC1)c1ccccc1	/	/	7	/	/	6
COCCN=c1scc(-c2cccs2)n1/N=C/c1ccc(O)c(O)c1O	3	23	42*	-2	-5	10
C/C(C=NNC(=O)CSc1nnc(-c2ccccc2)n1-c1ccc(C)cc1)=C\c1ccco1	/	/	-10	/	/	-10
Cc1cc(C(=O)NNC(=O)c2ccc(Cl)cc2)c2ccccc2n1	0	10	-5	14	-4	4
Cc1ccc2c(c1)N(C(=O)CSc1nncn1C)C(C)(C)c1ssc(=S)c1-2	2	-5	24*	7	-5	9
Cc1ccc2cc3cc(C(=O)NCCCN4CCCC4=O)oc3nc2c1	4.6*	-15	-3	-5	-5	3
CC(=O)N1CCN(c2ccc([N+](=O)[O-])cc2C#N)CC1	4.6*	15	4	-2	2	-1
O=C(CCC1CCCC1)N=C1SC2CS(=O)(=O)CC2N1c1ccccc1F (centres undefined)	-1	4	-1	-4	-2	-2
O=C(CC1CCCC1)N1CC[C@H]2[C@H](CCCN2Cc2ccc(F)cc2)C1	/	/	1	/	/	9
COC(=O)C1=C(C)NC(=O)NC1c1ccc(OC)c(OC)c1 (centres undefined)	0	0	-7	-7	-4	-1
CC(C)NC(=O)Cn1c(SCC(=O)N2CCCCCC2)nc2ccccc21	0	-2	-2	-3	-4	-11
O=C1OCCN1C(=O)[C@H]1[C@H](c2ccc([N+](=O)[O-])cc2)C(c2ccc(F)cc2)=NN1c1ccc(Br)cc1	4.7*	11	2	-1	-12	6
O=C(Nc1nc2ncccn2c1-c1ccc(F)cc1)c1ccc(F)cc1	/	/	2	/	/	0
CCC(C)Nc1nc(-c2c[nH]c3ccccc23)cs1 (centres undefined)	-1	22	1	32*	-2	1
COc1ccc(OC)c(CN2C(=O)c3ccccc3C2c2nnnn2C2CCCC2)c1 (centres undefined)	0	-7	0	-13	-2	-4
COc1ccc(NC(=O)C2(C)CCCN(C(C)C)C2)cc1F (centres undefined)	1	0	15	5	-3	-1
CC(=O)N1CCc2c(sc(NC(=O)c3cccc(N4C(=O)CCC4=O)c3)c2C(N)=O)C1	4.8*	10	0	0	-3	2
SMILES	MsrA inhibitor	ASAP1 inh	sPLA2-III inh	ARFGAP1 inh	MsrA act	NR1D1 modulator
COc1ccc(NC(=O)CSc2nnc(-c3n[nH]c4c3CCC4)n2N)cc1OC	/	/	2	/	/	-4
O=C(N/C(=C/c1ccc(Cl)cc1)c1nc2ccccc2[nH]1)c1ccco1	4	11	-7	-4	-7	-4
CC(C)C(=O)NC(c1cccc([N+](=O)[O-])c1)c1ccc2cccnc2c1O (centres undefined)	-1	-4	23*	-12	1	0
CCN(CC(=O)Nc1ccc([N+](=O)[O-])cc1OC)c1ccccc1	4.8*	10	-6	0	-3	3
COc1ccc(Oc2c(C)oc3c(CN(C)C)c(O)ccc3c2=O)cc1	2	-15	2	4	-3	-2
O=C(Nc1ccc(F)cc1)C(c1ccnc2ccccc12)N1CCN(c2cccc(C(F)(F)F)n2)CC1 (centres undefined)	0	5	-13	-1	/	-4
O=C(O)CCC(=O)Nc1ccc(-c2nc3ccc(C(=O)c4ccccc4)cc3[nH]2)cc1	4.6*	-4	-12	-1	-4	2
CC(C)(C)c1ccc(-c2cn(C[C@H](Cc3ccccc3)n3c(=O)c4ccccc4n3Cc3ccco3)nn2)cc1	/	/	7	/	/	1
COc1ccccc1CCn1cnc(-c2ccc(F)cc2F)c1CC(C)C	0	-12	7	-4	/	8
Cc1ccc2nc(Nc3ccccc3)c(/C=N/O)c(=O)n2c1	1	11	-3	5	-13	6
CCCCCn1nnnc1C1(C)Cn2nccc2C(=O)N1Cc1ccco1 (centres undefined)	/	/	-1	/	/	-4
Cc1c(C(=O)N2CCCC2)sc(NC(=O)c2ccccc2)c1C#N	4.6*	-1	3	0	-3	-7
C=CCn1c2ccccc2c2nnc(SCCN3CCCCC3)nc21	1	1	-8	4	1	-3
Cc1cccc(C(=O)Nc2ccc3c(c2)C(=O)NC3=O)c1	1	-7	-3	10	1	-3
CC(=O)c1ccc(-c2cnc3c(NC=O)cc(-c4ccc(C(=O)NC5CC5)cc4)cn23)cc1	1	12	-2	-5	-7	-5
S=C1Cc2ccccc2N1	-1	16	19	6	26*	-1
COc1cc(C=NN=c2sc3ccccc3n2C)ccc1OCCO	3	8	-17	6	/	7
Cc1cccc(NC(=O)c2sc3nc(N)c(C#N)cc3c2N)c1	4.6*	2	10	1	-8	0
O=C1C(C2=C(O)c3ccccc3C2=O)=Nc2ccccc21	0	39*	1	16	-4	2
COc1ccc(/C=N/NC(=O)c2ccc(NC(=O)c3cccc([N+](=O)[O-])c3)cc2)c(C(=O)O)c1OC	4.6*	10	3	3	-14	-6

High-throughput results as filed in PubChem.
